Assay results from ChEMBL document CHEMBL1146223, “Synthesis, monoamine transporter binding, properties, and functional monoamine uptake activity of 3beta-[4-methylphenyl and 4-chlorophenyl]-2 beta-[5-(substituted phenyl)thiazol-2-yl]tropanes” (J Med Chem, 2007).

Legend:
[1] = molecular target: Sodium-dependent dopamine transporter (Rattus norvegicus, UniProt P23977); assay: Displacement of [3H]WIN-35428 from DAT in Sprague-Dawley rat brain; type: tissue-based
How it was run: (§1)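 Male Sprague-Dawley rats (200-250 g); striata, midbrain or frontal cortex tissue used for competition binding. Final radioligand concentrations were 0.5 nM for DAT, 0.2 nM [³H]paroxetine for SERT and 0.5 nM [³H]nisoxetine for NET.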

[2] = molecular target: Sodium-dependent serotonin transporter (Rattus norvegicus, UniProt P31652); assay: Displacement of [3H]paroxetine from SERT in Sprague-Dawley rat brain; type: tissue-based; how it was run: as §1
[3] = molecular target: Norepinephrine transporter (Rattus norvegicus, UniProt Q9WTR4); assay: Displacement of [3H]nisoxetine from NET in Sprague-Dawley rat brain; type: tissue-based; how it was run: as §1
[4] = molecular target: Sodium-dependent dopamine transporter (Homo sapiens, UniProt Q01959); assay: Displacement of [125I]RTI-55 from human DAT expressed in HEK cells after 90 mins; type: cell-based, HEK293
How it was run: (§2)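 Competition binding on human DAT or SERT stably expressed in HEK293 cells, using the nonselective radioligand [¹²⁵I]RTI-55.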

[5] = molecular target: T1, Sodium-dependent serotonin transporter (Homo sapiens, UniProt P31645); assay: Displacement of [125I]RTI-55 from human SERT expressed in HEK cells after 90 mins; type: cell-based, HEK293; how it was run: as §2
[6] = molecular target: T1, Sodium-dependent serotonin transporter; assay: Inhibition of human SERT in HEK cells assessed as [3H]serotonin reuptake; type: functional, cell-based, HEK293
How it was run: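 Human SERT stably expressed in HEK293 cells; the compound's block of radiolabelled serotonin reuptake was measured in these cells.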

[7] = molecular target: T2, Sodium-dependent noradrenaline transporter (Homo sapiens, UniProt P23975); assay: Displacement of [125I]RTI-55 from human NET expressed in HEK cells after 90 mins; type: cell-based, HEK293
[8] = molecular target: T2, Sodium-dependent noradrenaline transporter; assay: Inhibition of human NET in HEK cells assessed as [3H]norepinephrine reuptake; type: functional, cell-based, HEK293

Chain of Sodium-dependent serotonin transporter (Rattus norvegicus, UniProt P31652) (P31652 whole entry): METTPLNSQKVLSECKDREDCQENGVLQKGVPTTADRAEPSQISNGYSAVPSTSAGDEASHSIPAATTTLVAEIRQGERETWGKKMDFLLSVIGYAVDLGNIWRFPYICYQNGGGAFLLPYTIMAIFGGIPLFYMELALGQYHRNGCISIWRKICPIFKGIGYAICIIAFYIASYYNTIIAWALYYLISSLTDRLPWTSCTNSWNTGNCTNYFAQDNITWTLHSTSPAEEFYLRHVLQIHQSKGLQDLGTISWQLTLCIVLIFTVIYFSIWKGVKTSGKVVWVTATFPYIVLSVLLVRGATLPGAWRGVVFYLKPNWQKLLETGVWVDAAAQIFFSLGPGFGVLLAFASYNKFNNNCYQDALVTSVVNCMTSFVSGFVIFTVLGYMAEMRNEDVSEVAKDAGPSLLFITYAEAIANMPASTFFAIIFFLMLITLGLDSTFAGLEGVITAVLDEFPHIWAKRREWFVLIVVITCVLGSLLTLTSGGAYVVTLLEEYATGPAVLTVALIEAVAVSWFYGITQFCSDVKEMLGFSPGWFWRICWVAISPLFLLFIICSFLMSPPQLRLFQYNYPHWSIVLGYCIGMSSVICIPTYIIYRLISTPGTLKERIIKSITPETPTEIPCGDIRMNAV
T1 sequence (P31645 whole entry): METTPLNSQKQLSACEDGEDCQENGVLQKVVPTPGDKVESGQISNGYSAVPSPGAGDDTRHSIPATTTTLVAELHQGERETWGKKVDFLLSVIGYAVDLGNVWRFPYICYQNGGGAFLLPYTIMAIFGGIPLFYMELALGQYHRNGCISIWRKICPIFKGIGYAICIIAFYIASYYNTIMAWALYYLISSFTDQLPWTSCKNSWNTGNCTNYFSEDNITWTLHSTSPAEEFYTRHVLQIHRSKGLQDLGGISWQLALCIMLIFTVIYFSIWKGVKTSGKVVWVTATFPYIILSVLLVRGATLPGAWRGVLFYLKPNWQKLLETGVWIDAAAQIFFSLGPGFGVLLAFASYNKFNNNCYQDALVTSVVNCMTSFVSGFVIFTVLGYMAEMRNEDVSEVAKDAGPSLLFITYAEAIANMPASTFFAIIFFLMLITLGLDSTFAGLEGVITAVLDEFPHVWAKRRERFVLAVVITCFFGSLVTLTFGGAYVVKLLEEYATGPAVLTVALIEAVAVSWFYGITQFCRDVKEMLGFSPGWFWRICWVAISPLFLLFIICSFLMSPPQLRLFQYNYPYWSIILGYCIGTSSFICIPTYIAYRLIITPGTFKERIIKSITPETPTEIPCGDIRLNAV
Chain of Sodium-dependent dopamine transporter (Rattus norvegicus, UniProt P23977) (P23977 whole entry): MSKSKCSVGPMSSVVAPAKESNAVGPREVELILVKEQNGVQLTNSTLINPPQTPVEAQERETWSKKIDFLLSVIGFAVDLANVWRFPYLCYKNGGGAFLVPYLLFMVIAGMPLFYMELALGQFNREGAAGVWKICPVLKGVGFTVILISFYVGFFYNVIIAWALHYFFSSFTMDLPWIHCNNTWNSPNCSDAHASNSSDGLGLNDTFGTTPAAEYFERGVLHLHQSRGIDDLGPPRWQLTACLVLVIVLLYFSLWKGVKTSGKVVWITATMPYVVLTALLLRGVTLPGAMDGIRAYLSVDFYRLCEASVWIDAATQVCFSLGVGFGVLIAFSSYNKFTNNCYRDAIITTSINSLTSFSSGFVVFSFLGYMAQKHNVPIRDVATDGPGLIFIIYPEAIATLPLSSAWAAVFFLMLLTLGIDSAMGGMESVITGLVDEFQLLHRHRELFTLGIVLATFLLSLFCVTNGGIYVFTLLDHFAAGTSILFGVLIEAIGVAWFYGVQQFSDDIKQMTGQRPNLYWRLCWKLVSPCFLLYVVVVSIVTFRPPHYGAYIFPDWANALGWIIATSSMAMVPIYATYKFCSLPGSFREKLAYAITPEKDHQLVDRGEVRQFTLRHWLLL
T2 sequence (P23975 whole entry): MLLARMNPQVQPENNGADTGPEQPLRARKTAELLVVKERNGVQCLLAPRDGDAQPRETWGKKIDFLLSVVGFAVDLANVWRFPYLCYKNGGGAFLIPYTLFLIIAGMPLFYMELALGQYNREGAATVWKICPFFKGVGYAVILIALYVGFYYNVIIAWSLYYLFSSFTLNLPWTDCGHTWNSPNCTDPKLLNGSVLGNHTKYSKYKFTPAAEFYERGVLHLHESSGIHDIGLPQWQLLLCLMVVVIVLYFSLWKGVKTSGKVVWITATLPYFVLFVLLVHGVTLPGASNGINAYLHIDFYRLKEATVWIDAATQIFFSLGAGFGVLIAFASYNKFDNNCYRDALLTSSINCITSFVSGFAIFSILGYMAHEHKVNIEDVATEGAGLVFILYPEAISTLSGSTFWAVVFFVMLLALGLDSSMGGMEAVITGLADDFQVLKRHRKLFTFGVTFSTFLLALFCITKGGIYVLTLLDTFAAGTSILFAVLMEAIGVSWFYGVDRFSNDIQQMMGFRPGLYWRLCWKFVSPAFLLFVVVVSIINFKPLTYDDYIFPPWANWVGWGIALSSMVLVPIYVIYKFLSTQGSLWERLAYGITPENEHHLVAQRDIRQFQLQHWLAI
Chain of Norepinephrine transporter (Q9WTR4 whole entry): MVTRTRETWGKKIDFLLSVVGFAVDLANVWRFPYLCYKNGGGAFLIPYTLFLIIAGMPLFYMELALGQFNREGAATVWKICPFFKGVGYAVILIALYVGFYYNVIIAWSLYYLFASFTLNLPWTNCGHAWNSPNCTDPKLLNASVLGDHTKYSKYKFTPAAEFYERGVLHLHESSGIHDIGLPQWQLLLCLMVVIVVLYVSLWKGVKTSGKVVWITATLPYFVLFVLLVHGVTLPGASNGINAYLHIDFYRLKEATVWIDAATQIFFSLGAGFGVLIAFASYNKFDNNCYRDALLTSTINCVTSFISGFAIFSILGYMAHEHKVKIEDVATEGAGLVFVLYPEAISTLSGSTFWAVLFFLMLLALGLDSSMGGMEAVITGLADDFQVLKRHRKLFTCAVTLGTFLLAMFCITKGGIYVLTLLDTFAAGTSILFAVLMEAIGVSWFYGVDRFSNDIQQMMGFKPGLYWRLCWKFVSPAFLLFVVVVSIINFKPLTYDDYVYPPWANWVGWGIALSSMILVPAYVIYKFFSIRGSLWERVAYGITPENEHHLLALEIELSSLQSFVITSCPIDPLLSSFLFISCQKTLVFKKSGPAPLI
Chain of Sodium-dependent dopamine transporter (Homo sapiens, UniProt Q01959) (Q01959 whole entry): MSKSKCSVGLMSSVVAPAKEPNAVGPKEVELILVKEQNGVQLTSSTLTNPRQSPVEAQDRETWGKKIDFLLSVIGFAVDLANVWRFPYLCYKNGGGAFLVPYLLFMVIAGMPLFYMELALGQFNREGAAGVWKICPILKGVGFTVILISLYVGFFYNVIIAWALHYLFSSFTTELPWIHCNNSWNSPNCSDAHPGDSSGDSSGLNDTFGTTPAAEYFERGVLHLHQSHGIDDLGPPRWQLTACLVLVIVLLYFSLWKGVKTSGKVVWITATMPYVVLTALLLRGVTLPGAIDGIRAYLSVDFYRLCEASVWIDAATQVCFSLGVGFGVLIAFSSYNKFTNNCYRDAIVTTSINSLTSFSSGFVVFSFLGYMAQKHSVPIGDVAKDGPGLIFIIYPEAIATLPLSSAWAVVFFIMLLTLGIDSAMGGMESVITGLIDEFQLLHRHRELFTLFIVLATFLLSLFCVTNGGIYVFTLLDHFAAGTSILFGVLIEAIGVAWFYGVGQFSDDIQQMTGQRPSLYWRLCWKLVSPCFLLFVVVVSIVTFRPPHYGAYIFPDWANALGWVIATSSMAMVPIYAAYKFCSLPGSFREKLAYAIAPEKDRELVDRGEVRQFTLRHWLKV

| SMILES | IC50 [1] [nM] | Ki [2] [nM] | Ki [3] [nM] | Ki [4] [nM] | Ki [5] [nM] | IC50 [6] [nM] | Ki [7] [nM] | IC50 [8] [nM] |
| --- | --- | --- | --- | --- | --- | --- | --- | --- |
| CN1[C@H]2CC[C@@H]1[C@@H](c1ncc(-c3ccc(Cl)c(Cl)c3)s1)[C@@H](c1ccc(Cl)cc1)C2 | 440 | 380 | > 2000 | 66 | 2710 | 5300 | – | – |
| CN1[C@H]2CC[C@@H]1[C@@H](c1ncc(-c3ccc([N+](=O)[O-])cc3)s1)[C@@H](c1ccc(Cl)cc1)C2 | 20 | 980 | > 2000 | 6.1 | 1820 | 3600 | – | – |
| COc1ccc(-c2cnc([C@H]3[C@@H](c4ccc(C)cc4)C[C@@H]4CC[C@H]3N4C)s2)cc1OC | 83 | > 2000 | > 2000 | 529 | 7710 | > 10000 | – | – |
| COC(=O)[C@H]1[C@@H](c2ccccc2)C[C@@H]2CC[C@H]1N2C [TROPARIL] | 23 | – | 920 | – | – | – | – | – |
| COc1ccc(-c2cnc([C@H]3[C@@H](c4ccc(Cl)cc4)C[C@@H]4CC[C@H]3N4C)s2)cc1 | 14 | 800 | > 2000 | 8.6 | 5200 | 6700 | – | – |
| Cc1ccc([C@H]2C[C@@H]3CC[C@H]([C@H]2c2ncc(-c4ccc(F)cc4)s2)N3C)cc1 | 12 | 2240 | > 2000 | 61 | 1720 | 3200 | – | – |
| CN1[C@H]2CC[C@@H]1[C@@H](c1ncc(-c3cccc(Br)c3)s1)[C@@H](c1ccc(Cl)cc1)C2 | 18 | 280 | > 2000 | 39 | 1500 | 4000 | – | – |
| CN1[C@H]2CC[C@@H]1[C@@H](c1ncc(-c3ccc(Br)cc3)s1)[C@@H](c1ccc(Cl)cc1)C2 | – | 840 | > 2000 | – | 5700 | 8220 | – | – |
| Cc1ccc([C@H]2C[C@@H]3CC[C@H]([C@H]2c2ncc(-c4ccc([N+](=O)[O-])cc4)s2)N3C)cc1 | 41 | 1690 | > 2000 | 140 | 1640 | 3170 | – | – |
| CN1[C@H]2CC[C@@H]1[C@@H](c1ncc(-c3cccc([N+](=O)[O-])c3)s1)[C@@H](c1ccc(Cl)cc1)C2 | 5 | 301 | > 2000 | 7.7 | 740 | 1610 | – | – |
| CN1[C@H]2CC[C@@H]1[C@@H](c1ncc(-c3ccccc3)s1)[C@@H](c1ccc(Cl)cc1)C2 | 5.7 | > 2000 | 8560 | 18 | 2670 | 2710 | 1840 | 750 |
| CN1[C@H]2CC[C@@H]1[C@@H](c1ncc(-c3ccc(Cl)cc3)s1)[C@@H](c1ccc(Cl)cc1)C2 | 20 | 903 | > 2000 | 28 | 2390 | 4400 | – | – |
| CN1[C@H]2CC[C@@H]1[C@@H](c1ncc(-c3ccc(F)cc3)s1)[C@@H](c1ccc(Cl)cc1)C2 | 6 | 371 | > 2000 | 12 | 653 | 1010 | – | – |
| COc1ccc(-c2cnc([C@H]3[C@@H](c4ccc(C)cc4)C[C@@H]4CC[C@H]3N4C)s2)cc1 | 15 | > 2000 | > 2000 | 53 | 3670 | 6800 | 3630 | 1810 |
| Cc1ccc([C@H]2C[C@@H]3CC[C@H]([C@H]2c2ncc(-c4cccc([N+](=O)[O-])c4)s2)N3C)cc1 | 4 | 10000 | > 2000 | 14 | 580 | 2380 | – | – |
| Cc1ccc([C@H]2C[C@@H]3CC[C@H]([C@H]2c2ncc(-c4ccc(Cl)c(Cl)c4)s2)N3C)cc1 | 102 | 190 | > 2000 | 105 | 2940 | 4400 | > 6100 | 4000 |
| COc1ccc(-c2cnc([C@H]3[C@@H](c4ccc(Cl)cc4)C[C@@H]4CC[C@H]3N4C)s2)cc1OC | 65 | 1510 | > 2000 | 234 | 3590 | > 6800 | – | – |
| Cc1ccc([C@H]2C[C@@H]3CC[C@H]([C@H]2c2ncc(-c4ccc(Cl)cc4)s2)N3C)cc1 | 22 | 1110 | > 2000 | 212 | 1320 | 377 | – | – |
| Cc1ccc([C@H]2C[C@@H]3CC[C@H]([C@H]2c2ncc(-c4cccc(Br)c4)s2)N3C)cc1 | 10 | 312 | > 2000 | 12 | 870 | 3860 | – | – |
| Cc1ccc([C@H]2C[C@@H]3CC[C@H]([C@H]2c2ncc(-c4ccc(Br)cc4)s2)N3C)cc1 | – | – | – | 130 | 1870 | 1840 | – | – |
